Tests used:
[1] = molecular target: T1, Disintegrin and metalloproteinase domain-containing protein 17 (Homo sapiens, UniProt P78536); test: Inhibition of human TACE by fluorescent spectroscopy
[2] = molecular target: T1, Disintegrin and metalloproteinase domain-containing protein 17; test: Inhibition of human TNF-alpha by fluorescent spectroscopy; assay type: functional
Mus musculus [3] = organism: Mus musculus; test: Inhibition of NO production in mouse Raw 264.7 cells assessed as No2- accumulation in the medium after 24 hrs; assay type: functional, cell-based
In short: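 RAW264.7 cells cultured with inhibitors for 24 h. Supernatant mixed 1:1 with Griess reagent (1% sulfanilamide, 0.1% naphthylethylenediamine dihydrochloride, 2% phosphoric acid), 10 min at room temperature. Absorbance read at 540 nm against a NaNO2 standard curve.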

[4] = Half life in Sprague-Dawley rat at 5 mg/kg, iv; assay type: ADME, organism-based; set-up: dose 5 mg/kg, route intravenous; details: in vivo
In short: (§1)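 Male SD rats (10 weeks old, 285–305 g), cannulated in the right jugular vein, dosed iv or po with compound in saline, N = 3 per route. Blood drawn through the cannula at set times over 24 h and spun for plasma. Acetonitrile protein precipitation with carbamazepine internal standard, LC/MS/MS in positive MRM mode, non-compartmental analysis.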

[5] = Half life in Sprague-Dawley rat at 30 mg/kg, po; assay type: ADME, organism-based; set-up: dose 30 mg/kg, route oral; details: in vivo; in short: as §1
[6] = Mean residence time (infinity) in Sprague-Dawley rat at 5 mg/kg, iv; assay type: ADME, organism-based; set-up: dose 5 mg/kg, route intravenous; details: in vivo; in short: as §1
[7] = Mean residence time (infinity) in Sprague-Dawley rat at 30 mg/kg, po; assay type: ADME, organism-based; set-up: dose 30 mg/kg, route oral; details: in vivo; in short: as §1
[8] = Oral bioavailability in Sprague-Dawley rat at 30 mg/kg, po; assay type: ADME, organism-based; details: in vivo; in short: as §1
Rattus norvegicus [9] = test: Antiinflammatory activity in Sprague-Dawley rat assessed as inhibition of carrageenan-induced paw edema at 30 mg/kg, ip administered 30 mins before carrageenan challenge measured at 6 hrs; assay type: functional; set-up: scale not given: the % may be the effect or the level left; details: route intraperitoneal
In short: (§2)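 SD rats (150 g, 5 weeks, SPF), five per group: vehicle, indomethacin 10 mg/kg (DMSO/Tween 80/H2O 1:4:95) as positive control, or compound at 30 or 100 mg/kg (ethanol/PEG 400-based vehicle), given ip. Ankle thickness measured by caliper; swelling expressed as % increase over pre-treatment thickness. Inhibition taken relative to vehicle at 6 h and later time point.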

Rattus norvegicus [10] = test: Antiinflammatory activity in Sprague-Dawley rat assessed as inhibition of carrageenan-induced paw edema at 100 mg/kg, ip administered 30 mins before carrageenan challenge measured at 6 hrs; assay type: functional; set-up: scale not given: the % may be the effect or the level left; details: route intraperitoneal; in short: as §2
Rattus norvegicus [11] = test: Antiinflammatory activity in Sprague-Dawley rat assessed as inhibition of carrageenan-induced paw edema at 30 mg/kg, ip administered 30 mins before carrageenan challenge measured at 12 hrs; assay type: functional; set-up: scale not given: the % may be the effect or the level left; details: route intraperitoneal; in short: as §2
Rattus norvegicus [12] = test: Antiinflammatory activity in Sprague-Dawley rat assessed as inhibition of carrageenan-induced paw edema at 100 mg/kg, ip administered 30 mins before carrageenan challenge measured at 12 hrs; assay type: functional; set-up: scale not given: the % may be the effect or the level left; details: route intraperitoneal; in short: as §2
Interstitial collagenase = molecular target: T2, Interstitial collagenase (Homo sapiens, UniProt P03956); test: Inhibition of human MMP1 in cell-free system by fluorescent spectroscopy
T2 sequence (P03956 whole entry): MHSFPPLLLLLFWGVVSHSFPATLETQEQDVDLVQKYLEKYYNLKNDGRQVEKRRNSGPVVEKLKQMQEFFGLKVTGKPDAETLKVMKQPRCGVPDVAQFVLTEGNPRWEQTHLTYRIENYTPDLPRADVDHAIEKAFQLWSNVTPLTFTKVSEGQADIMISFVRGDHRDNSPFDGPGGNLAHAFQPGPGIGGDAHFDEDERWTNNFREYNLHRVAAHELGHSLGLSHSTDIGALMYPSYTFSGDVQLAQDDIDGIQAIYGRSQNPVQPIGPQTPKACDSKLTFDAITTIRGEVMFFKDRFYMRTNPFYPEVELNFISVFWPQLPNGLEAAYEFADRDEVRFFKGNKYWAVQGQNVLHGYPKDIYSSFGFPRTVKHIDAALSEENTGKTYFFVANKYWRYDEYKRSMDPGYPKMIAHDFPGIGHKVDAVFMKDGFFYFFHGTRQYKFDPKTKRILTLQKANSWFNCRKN

Stromelysin-1 = Stromelysin-1 (Homo sapiens, UniProt P08254); test: Inhibition of human MMP3 in cell-free system by fluorescent spectroscopy
In short: (§3)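 Recombinant human MMP-3 or MMP-9 catalytic domain with fluorogenic quenched peptide Mca-Pro-Leu-Gly-Leu-Dpa-Ala-Arg-NH2. Cleavage followed as fluorescence increase (excitation 324, emission 420). Rate of emission change taken as enzyme activity; IC50 values are means of three experiments.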

[13] = molecular target: Matrix metalloproteinase-9 (Homo sapiens, UniProt P14780); test: Inhibition of human MMP9 in cell-free system by fluorescent spectroscopy; in short: as §3
Mus musculus [14] = test: Inhibition of LPS-alpha induced TNF-alpha production in BALB/c mouse assessed as decreased plasma TNF level at 30 mg/kg, po administered post LPS challenge measured after 60 mins by ELISA; assay type: functional; details: 1 h
In short: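 BALB/c mice (7–9 weeks), four per group, fasted 24 h. LPS given ip; compound given orally at 30 mg/kg ([…]). Serum collected from the heart and TNF-α measured by ELISA; percent inhibition reported.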

[15] = Half life in human liver microsomes at 40 uM by LC/MS/MS; assay type: ADME, Microsome
In short: (§4)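 Compound at 40 µM with human liver microsomes (1 mg/mL), preincubated 5 min at 37 °C, then started with NADPH (1 mM final). Aliquots taken at 0, 15, 45 and 80 min and quenched with ice-cold acetonitrile containing carbamazepine internal standard. Centrifuged, then LC/MS/MS for parent; half-life and microsomal clearance derived.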

[16] = Metabolic stability in human liver microsomes at 40 uM by LC/MS/MS; assay type: ADME, Microsome; in short: as §4
[17] = Tmax in Sprague-Dawley rat at 30 mg/kg, po; assay type: ADME, organism-based; set-up: dose 30 mg/kg, route oral; details: in vivo; in short: as §1
[18] = Cmax in Sprague-Dawley rat at 30 mg/kg, po; assay type: ADME, organism-based; set-up: dose 30 mg/kg, route oral; details: in vivo; in short: as §1
[19] = AUC (0 to infinity) in Sprague-Dawley rat at 5 mg/kg, iv; assay type: ADME, organism-based; set-up: time infinity, dose 5 mg/kg, route intravenous; details: plasma; in short: as §1
[20] = AUC (0 to infinity) in Sprague-Dawley rat at 30 mg/kg, po; assay type: ADME, organism-based; set-up: time infinity, dose 30 mg/kg, route oral; details: plasma; in short: as §1
[21] = Clearance in Sprague-Dawley rat at 5 mg/kg, iv; assay type: ADME, organism-based; set-up: dose 5 mg/kg, route intravenous; details: in vivo; in short: as §1
[22] = Volume of distribution at steady state in Sprague-Dawley rat at 5 mg/kg, iv; assay type: ADME, organism-based; set-up: dose 5 mg/kg, route intravenous; details: in vivo, read-out: Vdss; in short: as §1

T1 sequence (P78536 whole entry, the tested form may be a part): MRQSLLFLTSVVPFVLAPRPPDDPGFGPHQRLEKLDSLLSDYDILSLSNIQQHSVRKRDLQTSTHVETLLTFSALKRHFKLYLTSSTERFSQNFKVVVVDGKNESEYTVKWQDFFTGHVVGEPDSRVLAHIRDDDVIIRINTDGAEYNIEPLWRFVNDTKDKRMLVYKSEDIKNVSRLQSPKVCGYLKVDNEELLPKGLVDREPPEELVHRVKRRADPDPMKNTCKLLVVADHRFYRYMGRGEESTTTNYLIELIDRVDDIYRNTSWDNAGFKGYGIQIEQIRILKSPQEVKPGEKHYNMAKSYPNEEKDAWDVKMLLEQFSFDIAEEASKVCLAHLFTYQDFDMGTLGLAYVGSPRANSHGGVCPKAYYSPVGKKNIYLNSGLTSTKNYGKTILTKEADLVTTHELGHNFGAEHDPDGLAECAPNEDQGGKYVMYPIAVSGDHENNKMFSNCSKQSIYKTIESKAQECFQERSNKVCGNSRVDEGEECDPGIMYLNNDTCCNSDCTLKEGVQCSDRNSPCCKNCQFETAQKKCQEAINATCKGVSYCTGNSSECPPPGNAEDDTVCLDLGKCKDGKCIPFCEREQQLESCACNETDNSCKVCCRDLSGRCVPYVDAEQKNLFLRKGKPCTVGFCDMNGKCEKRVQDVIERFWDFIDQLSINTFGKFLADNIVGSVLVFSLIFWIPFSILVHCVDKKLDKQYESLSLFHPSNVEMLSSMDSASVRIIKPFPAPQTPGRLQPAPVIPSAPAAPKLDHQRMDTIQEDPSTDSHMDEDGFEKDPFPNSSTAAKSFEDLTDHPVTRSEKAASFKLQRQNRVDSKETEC
Chain of Stromelysin-1 (P08254 whole entry, the tested form may be a part): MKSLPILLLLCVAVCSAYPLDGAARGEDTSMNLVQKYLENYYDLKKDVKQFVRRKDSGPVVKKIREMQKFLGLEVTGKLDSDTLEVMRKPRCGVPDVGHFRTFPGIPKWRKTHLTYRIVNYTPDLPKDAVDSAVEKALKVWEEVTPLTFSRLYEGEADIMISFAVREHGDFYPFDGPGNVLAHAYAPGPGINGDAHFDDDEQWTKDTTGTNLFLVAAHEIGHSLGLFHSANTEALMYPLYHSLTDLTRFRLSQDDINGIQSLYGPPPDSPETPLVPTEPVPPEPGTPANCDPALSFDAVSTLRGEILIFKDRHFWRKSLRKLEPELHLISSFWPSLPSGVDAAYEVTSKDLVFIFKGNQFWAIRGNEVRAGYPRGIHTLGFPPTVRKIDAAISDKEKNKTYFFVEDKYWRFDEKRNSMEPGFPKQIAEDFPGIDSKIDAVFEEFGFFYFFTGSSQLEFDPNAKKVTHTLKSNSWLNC
Chain of Matrix metalloproteinase-9 (P14780 whole entry): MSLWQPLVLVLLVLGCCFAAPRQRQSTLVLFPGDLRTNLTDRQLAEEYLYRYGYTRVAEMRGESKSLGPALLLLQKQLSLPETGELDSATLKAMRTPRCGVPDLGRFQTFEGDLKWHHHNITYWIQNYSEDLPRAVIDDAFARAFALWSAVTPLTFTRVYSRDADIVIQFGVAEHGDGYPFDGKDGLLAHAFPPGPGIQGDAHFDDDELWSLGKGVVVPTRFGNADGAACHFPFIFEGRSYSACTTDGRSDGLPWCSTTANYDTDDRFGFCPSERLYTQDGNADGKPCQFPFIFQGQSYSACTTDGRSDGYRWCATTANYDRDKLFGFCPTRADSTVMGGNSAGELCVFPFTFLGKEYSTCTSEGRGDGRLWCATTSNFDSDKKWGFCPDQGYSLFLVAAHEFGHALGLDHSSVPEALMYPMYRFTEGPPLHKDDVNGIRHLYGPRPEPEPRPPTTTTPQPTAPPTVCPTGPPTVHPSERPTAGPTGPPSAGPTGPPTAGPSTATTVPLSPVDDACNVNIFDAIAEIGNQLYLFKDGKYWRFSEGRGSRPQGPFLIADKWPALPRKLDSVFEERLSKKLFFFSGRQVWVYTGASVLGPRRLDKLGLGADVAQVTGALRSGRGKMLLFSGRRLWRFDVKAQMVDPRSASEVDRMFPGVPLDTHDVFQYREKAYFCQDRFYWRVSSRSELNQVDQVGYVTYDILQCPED

For `Cc1ccc2oc(=O)c(CC(CCc3ccc(OCCN(C)C)cc3)C(=O)NO)cc2c1` (stereo not given), the IC50 [1] was 0.00066 µM, the IC50 [2] was 0.11 µM and the IC50 (Mus musculus [3]) was “Not Active”.
With `CCN(CC)CCOc1ccc(CCC(Cc2cc3cc(C)ccc3oc2=O)C(=O)NO)cc1` (stereo not given) the IC50 [1] was 0.00053 µM, the IC50 [2] was 0.14 µM and the IC50 (Mus musculus [3]) was “Not Active”.
With `CCN(CC)CCOc1ccc(CCC(Cc2cc3ccc(F)cc3oc2=O)C(=O)NO)cc1` (stereo not given) the IC50 [1] was 0.00046 µM, the IC50 [2] was 0.07 µM and the IC50 (Mus musculus [3]) was “Not Active”.
In the case of `CCN(CC)CCOc1ccc(CCC(Cc2cc3ccc(C)cc3oc2=O)C(=O)NO)cc1` (stereo not given), the half-life [4] is reported as 2.8 h, the half-life [5] is reported as 3.19 h and the MRT inf [6] is reported as 1.14 h. It also gave an MRT inf [7] of 2.9 h, a bioavailability [8] of 41.6% and an Activity (Rattus norvegicus [9]) of 8%. For the same molecule, the Activity (Rattus norvegicus [10]) was 20%, the Activity (Rattus norvegicus [11]) was 14% and the Activity (Rattus norvegicus [12]) was 35%. For the same molecule, the IC50 [1] was 0.00028 µM, the IC50 [2] was 0.06 µM and the IC50 (Mus musculus [3]) was “Not Active”. The IC50 (Interstitial collagenase) was 0.557 µM, the IC50 (Stromelysin-1) was 0.0087 µM and the IC50 [13] was 0.023 µM. The inhibition in vivo at 30 mg/kg (Mus musculus [14]) was 74%, the half-life at 40 µM [15] was 1.22 h and the microsomal CLint at 40 µM [16] was 9.5 µL/min/mg. It also gave a Tmax [17] of 2 h, a Cmax [18] of 1140 ng/mL and an AUC(0-inf) [19] of 1880 ng·h/mL. The AUC(0-inf) [20] was 4690 ng·h/mL, the clearance [21] was 44.3 mL/min/kg and the Vd [22] was 3.04 L/kg.
For `Cc1ccc2oc(=O)c(CC(CCCCc3ccccc3)C(=O)NO)cc2c1` (stereo not given), the IC50 [1] was 0.0328 µM, the IC50 [2] was > 3 µM and the IC50 (Mus musculus [3]) was “Not Active”.
With `Cc1ccc2oc(=O)c(CC(CCc3ccc(O)cc3)C(=O)NO)cc2c1` (stereo not given) the IC50 [1] was 0.0003 µM, the IC50 [2] was 0.92 µM and the IC50 (Mus musculus [3]) was “Not Active”.
In the case of `Cc1ccc2oc(=O)c(CC(Cc3ccc(OCCN4CCCCC4)cc3)C(=O)NO)cc2c1` (stereo not given), the IC50 [1] is reported as 0.0109 µM, the IC50 [2] is reported as 1.5 µM and the IC50 (Mus musculus [3]) is reported as “Not Active”.
For `Cc1ccc2oc(=O)c(CC(Cc3cccc(OCCN4CCCCC4)c3)C(=O)NO)cc2c1` (stereo not given), the IC50 [1] was 0.00107 µM, the IC50 [2] was 0.26 µM and the IC50 (Mus musculus [3]) was “Not Active”.
In the case of `Cc1ccc2oc(=O)c(CC(CCc3ccc(OCCN4CCCCC4)cc3)C(=O)NO)cc2c1` (stereo not given), the IC50 [1] is reported as 0.00104 µM, the IC50 [2] is reported as 0.2 µM and the IC50 (Mus musculus [3]) is reported as “Not Active”.
With `Cc1ccc2oc(=O)c(CC(CCc3cccc(OCCN4CCCCC4)c3)C(=O)NO)cc2c1` (stereo not given) the IC50 [1] was 0.0009 µM, the IC50 [2] was 0.24 µM and the IC50 (Mus musculus [3]) was “Not Active”.
With `Cc1ccc2oc(=O)c(CC(CCCc3ccc(OCCN4CCCCC4)cc3)C(=O)NO)cc2c1` (stereo not given) the IC50 [1] was 0.00107 µM, the IC50 [2] was 0.32 µM and the IC50 (Mus musculus [3]) was “Not Active”.
In the case of `Cc1ccc2oc(=O)c(CC(CCCc3cccc(OCCN4CCCCC4)c3)C(=O)NO)cc2c1` (stereo not given), the IC50 [1] is reported as 0.00027 µM, the IC50 [2] is reported as 0.23 µM and the IC50 (Mus musculus [3]) is reported as “Not Active”.
For `Cc1ccc2oc(=O)c(CC(Cc3ccccc3)C(=O)NO)cc2c1` (stereo not given), the IC50 [1] was 0.0005 µM, the IC50 [2] was 0.52 µM and the IC50 (Mus musculus [3]) was “Not Active”.
